Assay: Toxicity liver stage against HepG2, at 10uM
Format: cell-based
Design: test concentration 10 uM, cell line HepG2-A16-CD81EGFP
Conditions: human, HepG2-A16-CD81EGFP cells; read-out: INHIBITION
Outline: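 Uninfected HepG2-A16-CD81EGFP cells, 3 × 10^3 per well, 1536-well, plated on prespotted compound at 10 μM final, parasite-free screening media added to match infected plates; puromycin 10 μM positive, DMSO 0.5% negative; run in parallel with 48 h PbLuc assay at 37 °C, 5% CO2; viability by CellTiter-Glo luminescence, normalized to controls.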

Compound	cytotoxicity at 10 µM
CS(=O)(=O)Cc1noc(CN2CCN(c3ccccc3Cl)CC2)n1	5.09%
COCc1nc(N(C)C)ncc1C(=O)Nc1cc(C)cc(C)c1	6.89%
COc1ccc(F)cc1C(=O)C1CCCN(Cc2ccc(C)s2)C1 (stereo unspecified)	-1.84%
CCc1nnc2n1CCN(Cc1nc3c(F)cccc3[nH]1)C2	-8.06%
Oc1cc(CN2CCC(O)(Cn3ccnc3)CC2)nc2c(Cl)cccc12	-60.8%
CCc1cnc(CN(C(C)=O)C2CCN(Cc3nccn3C)C2)o1 (stereo unspecified)	-8.13%
CCOCC1CN(C(=O)Cc2ccccn2)Cc2cnn(CC)c21 (stereo unspecified)	-68.9%
Cc1csc2c(C3CCCN(C(=O)CCn4cncn4)C3)nc(C)n12 (stereo unspecified)	7.96%
O=C1CC2(CCCCN2C(=O)c2ccccc2)CN1CC1CC1 (stereo unspecified)	3.85%
O=C(c1ccsc1)N1CCO[C@@H]2CN(Cc3ccccn3)CC[C@@H]2C1	-123%
Cc1ncc(CNC(=O)N(C)C2CCN(c3ccccc3)C2=O)s1 (stereo unspecified)	-14.7%
Cc1ccc(C(=O)N2CCN(CCc3ccccc3)CC2)c(=O)[nH]1	-7.1%
Cc1nn(C)c(C)c1CCC(=O)N1CCCC(n2cccn2)C1 (stereo unspecified)	-6.69%
Cc1nnc(C(C)NCC2(c3ccc(Cl)cc3)CCOCC2)o1 (stereo unspecified)	-1.47%
CCN1CCN(C[C@@H]2CN(c3ncc(Cl)cc3Cl)C[C@@H]2CO)CC1	-6%
CN(Cc1ccco1)C[C@H]1OC[C@@H]2CCN(Cc3ccccn3)C[C@@H]21	-3.22%
Cc1ccc(S(=O)(=O)Nc2ccc(-n3nnn(C)c3=O)cc2)cc1	-4.1%
CCN1CCC2(CCC1=O)CN(C1CCOCC1)CCN2C (stereo unspecified)	-1.14%
Cc1ccc(C(=O)NC2CCN(C(=O)Nc3ccncc3)CC2)o1	1.48%
CCS(=O)(=O)N1CCN(Cc2ccncc2)c2nc(C)ccc2C1	-70.8%
O=C(CN1CC(c2nc(C3CC3)no2)C1)N1CCOCC1	-9.76%

Compound	cytotoxicity at 10 µM
CN1Cc2nnc(C3CCOCC3)n2C(Cc2c[nH]cn2)C1 (stereo unspecified)	-12.1%
CCn1ncnc1C(C)NC(=O)C1CCN(C(C)C)CC1 (stereo unspecified)	18.5%
CCN(CC)C(=O)CN1CCC(c2nc(C)c3c(n2)N(C)CCC3)CC1	4.14%
Cc1nc(CN2CCCN(Cc3nc4c(F)cccc4[nH]3)CC2)no1	0.601%
N#CC(Sc1nnnn1C1CCOCC1)C1CCCCC1 (stereo unspecified)	21.7%
CCCS(=O)(=O)N1CCC(NC(=O)c2ccc(Cl)s2)CC1	22.4%
CC(NCCCC#N)c1ccc(S(C)(=O)=O)c(F)c1 (stereo unspecified)	6.96%
CCn1cc(CN2CCCN(C(=O)CCc3cnn(C)c3)CC2)cn1	0.153%
Cc1nc(C)n(CC2CCCCN2Cc2cscn2)n1 (stereo unspecified)	-5.26%
CC(C)N(CC(=O)Nc1cccc(C#N)c1)C1CC1	-7.16%
Cc1cccc(C(C)C)c1NC(=O)NCCN(C(C)C)C(C)C	-8.98%
Cc1nn2c(=O)/c(=C\c3cccs3)sc2nc1=O	7.19%
CCOc1ccc(Cl)c(C(=O)NCCS(N)(=O)=O)n1	-8.72%
COCC1CC2(CCN(Cc3cccnc3)CC2)CN1C(C)C (stereo unspecified)	-4.21%
CCC(CNC(=O)c1ccccn1)N1CCc2ccccc2C1 (stereo unspecified)	1.02%
CC(=O)Nc1nc(CN(C)CC2CCCN2c2cccnn2)cs1 (stereo unspecified)	15.1%
CCOc1ccccc1Oc1ccc(CN)cn1	6.03%
Cn1c(CN2CCOCC2)cc(=O)c(O)c1CN1CCCCC1	-3.15%
CN(C)S(=O)(=O)N1CCC(C(O)c2ccc(Cl)cc2)CC1 (stereo unspecified)	-21.4%
Cc1cc(NC(=O)CN2CCCC(Cn3cncn3)C2)on1 (stereo unspecified)	1.68%
COC(=O)CN(C(=O)c1ccc(Cl)cn1)c1cccc(F)c1	-8.61%

Compound	cytotoxicity at 10 µM
O=C(c1ccccn1)N1CCCC(c2nccn2Cc2ccncc2)C1 (stereo unspecified)	-14.1%
Cc1nc(C)n(CC2CCCN(CC(=O)Nc3cc(C)on3)C2)n1 (stereo unspecified)	-3.1%
CS(=O)(=O)N1CCN(CC2CC2)c2ncccc2C1	-152%
Fc1ccc(-c2cnc(CN3CCCC3Cn3cccn3)o2)cc1 (stereo unspecified)	-7.52%
COc1ccc(-c2noc([C@@H](C)NC(=O)CC(C)C)c2C(=O)O)cc1	2.05%
COCCN1CCC2(CC1)CC(NC(=O)C(C)C)c1ccccc1O2 (stereo unspecified)	3.82%
O=C(NCCNc1ncccn1)C1CC(=O)N(C2CCCC2)C1 (stereo unspecified)	-16.2%
CNC(=O)c1cnn2c(C3CCCN3)ccnc12 (stereo unspecified)	8.88%
Cc1[nH]c2ccc(Cl)cc2c1CCNc1ncnc2c1CCNC2	22.4%
COCCCNC(=O)C1CN(C(=O)c2cnccn2)C1	0.722%
O=C1CC2(CCN(Cc3cccnc3)C2)CN1c1ccc2c(c1)OCO2 (stereo unspecified)	-70.2%
C[C@@H]1C[C@@H]2CCN(Cc3ccncc3)C[C@H]2O1	-72.9%
CCC1=N[C@@]2(CC[C@@H]3CN(Cc4ccc(Cl)cc4)C[C@@H]32)C(=O)N1	3.6%
Cc1nnsc1C(=O)N1C[C@@H]2CC[C@H]1CN(c1cnccn1)C2	9.88%
CCn1cnnc1CNC(=O)N1CCN(CC(C)C)CC1	9.18%
CN(C)S(=O)(=O)N1CC[C@]2(C[C@H](OCc3ccncc3)CO2)C1	1.23%
CCCn1ccnc1CN1CCC(O)(CN2CCCCC2)C1 (stereo unspecified)	-6.12%
COCCNC(=O)[C@H]1C[C@@H]2CCN(Cc3ccoc3)C[C@H]2O1	2.31%
O=C(NCCSCc1ccco1)c1ccc(N2CCOCC2)cc1	-0.971%
Cn1ccc(C(=O)N2CCCC2c2cc(CO)[nH]n2)n1 (stereo unspecified)	4.95%
COc1nn(C)cc1C(=O)N1CCC(c2ccccc2)C1 (stereo unspecified)	-2.18%

Compound	cytotoxicity at 10 µM
CCO[C@H]1C[C@@H](O)C12CCN(C(=O)CCN1CCCC1=O)CC2	2.12%
Cc1c(C(=O)NCCN2C(=O)CCC2=O)sc2ccc(F)cc12	2.11%
CCn1nc(C(C)C)cc1C(=O)NCCCOC	-14.7%
COc1cc(N2C[C@H]3CCC[C@@H](CN4CCOCC4)[C@H]3C2)ncn1	-71.5%
C=C(C)COc1cccc(C(=O)N2CCC3(CCOCC3)CC2)c1	-47.1%
CN(C)CC(=O)NC1CC(C)(C)Cc2nc(C(C)(C)C)ncc21 (stereo unspecified)	-13.4%
CN1CCN(c2nc(O)cc(Cc3ccccc3F)n2)CC1	-5.08%
c1ccc(OC[C@H]2CCC[C@]23CN(Cc2nccs2)CCO3)nc1	3.34%
CCc1noc(C(C)N2CCCN(Cc3noc(C4CC4)n3)CC2)n1 (stereo unspecified)	-6.87%
CC(=O)c1cccc(OCCCC(=O)N(C)CCC(F)(F)F)c1	4.33%
CN(C)c1ccc(C(=O)N2CCN(CC(O)C(C)(C)C)CC2)nn1 (stereo unspecified)	-19.2%
CN(Cc1cccnc1)[C@@H]1CN(c2ncc(F)cn2)[C@@H]2CCCO[C@H]12	0.559%
Cc1ccc(N2C[C@H](O)[C@@H](N3CCN(c4ccccn4)CC3)C2)nn1	-0.442%
Cc1cccc(CN2CCCCC23CCNC3)n1 (stereo unspecified)	1.49%
CC(C)c1n[nH]c(C2CN(C(=O)c3cc(C4CC4)[nH]n3)CCO2)n1 (stereo unspecified)	-5.95%
Cc1ccc(OC2(C(=O)O)CCN(C(=O)c3ccoc3C)CC2)cn1	-1.56%
CNC(=O)CCc1cc(C)nc(C2CCN(C3CCCCC3)CC2)c1	4.54%
Cn1ccc(C(=O)N2CCN(c3ncccn3)CC2)cc1=O	-11.6%

— ChEMBL document CHEMBL4513216, “Probing the Open Global Health Chemical Diversity Library for Multistage-Active Starting Points for Next-Generation Antimalarials” (ACS Infect Dis, 2020)
